We go through 10 molecules from ChEMBL document CHEMBL1165965, “Synthesis and structure-activity relationships of 1,2,3,4-tetrahydropyrido[2,3-b]pyrazines as potent and selective inhibitors of the anaplastic lymphoma kinase” (Bioorg Med Chem, 2010).

Test [1] has as its target Proto-oncogene tyrosine-protein kinase receptor Ret (Homo sapiens) (UniProt P07949). The experiment in a line: Inhibition of RET at 1 uM.
The target of test [2] is Ribosomal protein S6 kinase alpha-6 (Homo sapiens) (UniProt Q9UK32). In words: Inhibition of RPS6KA6 N-terminal domain1 at 1 uM.
Sequence of Ribosomal protein S6 kinase alpha-6 (Homo sapiens) (Q9UK32 whole entry, the tested form may be a part): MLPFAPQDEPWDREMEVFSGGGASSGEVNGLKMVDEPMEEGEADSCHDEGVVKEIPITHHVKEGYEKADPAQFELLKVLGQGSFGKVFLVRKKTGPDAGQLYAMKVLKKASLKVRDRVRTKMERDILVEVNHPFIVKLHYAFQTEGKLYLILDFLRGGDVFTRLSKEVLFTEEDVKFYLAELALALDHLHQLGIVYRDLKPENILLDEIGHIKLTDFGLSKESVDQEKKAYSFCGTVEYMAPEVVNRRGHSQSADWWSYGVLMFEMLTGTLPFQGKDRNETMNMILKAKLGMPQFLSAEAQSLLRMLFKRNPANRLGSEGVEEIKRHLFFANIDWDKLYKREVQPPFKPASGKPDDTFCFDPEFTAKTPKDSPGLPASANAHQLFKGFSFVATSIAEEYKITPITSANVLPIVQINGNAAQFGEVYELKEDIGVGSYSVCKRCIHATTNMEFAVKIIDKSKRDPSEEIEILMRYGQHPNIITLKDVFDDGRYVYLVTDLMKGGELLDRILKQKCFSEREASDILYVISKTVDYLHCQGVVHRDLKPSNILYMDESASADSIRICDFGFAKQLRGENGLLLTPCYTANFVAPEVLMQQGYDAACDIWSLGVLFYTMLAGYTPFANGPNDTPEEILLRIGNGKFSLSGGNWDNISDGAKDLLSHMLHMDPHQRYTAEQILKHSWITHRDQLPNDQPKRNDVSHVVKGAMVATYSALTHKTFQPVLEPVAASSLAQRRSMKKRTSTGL
The target in test [3] is TGF-beta receptor type-2 (Homo sapiens) (UniProt P37173). In words: Inhibition of TGFBR2 at 1 uM.
Sequence of TGF-beta receptor type-2 (Homo sapiens) (P37173 whole entry): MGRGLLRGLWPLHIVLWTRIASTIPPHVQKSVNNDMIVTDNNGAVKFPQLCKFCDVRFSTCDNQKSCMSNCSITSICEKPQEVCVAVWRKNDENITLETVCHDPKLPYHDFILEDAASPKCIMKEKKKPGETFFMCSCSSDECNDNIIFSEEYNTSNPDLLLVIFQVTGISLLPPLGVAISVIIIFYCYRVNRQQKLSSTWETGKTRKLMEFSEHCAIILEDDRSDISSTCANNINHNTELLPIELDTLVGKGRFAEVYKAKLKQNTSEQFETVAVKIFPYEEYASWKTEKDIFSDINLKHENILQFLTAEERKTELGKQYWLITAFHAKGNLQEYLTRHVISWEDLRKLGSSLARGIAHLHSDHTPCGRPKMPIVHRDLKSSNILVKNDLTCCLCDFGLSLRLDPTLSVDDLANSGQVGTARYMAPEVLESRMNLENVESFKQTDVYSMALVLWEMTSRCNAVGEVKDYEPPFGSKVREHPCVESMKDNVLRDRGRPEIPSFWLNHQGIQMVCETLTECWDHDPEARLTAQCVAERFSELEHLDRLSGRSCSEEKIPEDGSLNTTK
For test [4], the target named is Serine/threonine-protein kinase tousled-like 2 (Homo sapiens) (UniProt Q86UE8). In words: Inhibition of TLK2 at 1 uM.
Sequence of Serine/threonine-protein kinase tousled-like 2 (Homo sapiens) (Q86UE8 whole entry, looked up): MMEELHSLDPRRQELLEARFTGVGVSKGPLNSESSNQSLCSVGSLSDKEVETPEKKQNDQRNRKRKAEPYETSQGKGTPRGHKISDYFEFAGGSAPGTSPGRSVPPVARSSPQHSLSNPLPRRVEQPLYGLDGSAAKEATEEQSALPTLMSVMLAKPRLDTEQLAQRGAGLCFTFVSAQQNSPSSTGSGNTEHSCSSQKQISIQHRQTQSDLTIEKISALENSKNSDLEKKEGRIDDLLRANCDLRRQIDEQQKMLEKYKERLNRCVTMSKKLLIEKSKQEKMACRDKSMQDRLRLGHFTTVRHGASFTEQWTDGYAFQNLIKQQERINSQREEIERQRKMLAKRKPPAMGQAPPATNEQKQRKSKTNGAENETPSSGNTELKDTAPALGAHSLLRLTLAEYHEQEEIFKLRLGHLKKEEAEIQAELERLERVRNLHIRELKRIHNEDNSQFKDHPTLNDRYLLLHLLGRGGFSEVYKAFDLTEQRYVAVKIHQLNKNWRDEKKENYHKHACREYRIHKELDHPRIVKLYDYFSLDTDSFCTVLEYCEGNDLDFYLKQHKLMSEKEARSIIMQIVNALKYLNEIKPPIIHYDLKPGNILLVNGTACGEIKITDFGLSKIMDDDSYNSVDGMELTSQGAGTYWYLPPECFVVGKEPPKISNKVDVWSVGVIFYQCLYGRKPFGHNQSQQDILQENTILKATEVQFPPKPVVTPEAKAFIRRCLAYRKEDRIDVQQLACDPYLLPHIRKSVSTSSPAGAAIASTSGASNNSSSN
Test [5] deals with Tyrosine-protein kinase ABL1 (Homo sapiens), P00519 [E255K]. In words: Inhibition of ABL1 E255K mutant at 1 uM. The method in brief: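 Ambit KINOMEscan screen at a single concentration across a 250–400 kinase panel, recorded as percent inhibition. Selectivity was expressed as S(90), the fraction of kinases inhibited >90%.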
Sequence of Tyrosine-protein kinase ABL1 (Homo sapiens), P00519 [E255K] (P00519 whole entry E255K): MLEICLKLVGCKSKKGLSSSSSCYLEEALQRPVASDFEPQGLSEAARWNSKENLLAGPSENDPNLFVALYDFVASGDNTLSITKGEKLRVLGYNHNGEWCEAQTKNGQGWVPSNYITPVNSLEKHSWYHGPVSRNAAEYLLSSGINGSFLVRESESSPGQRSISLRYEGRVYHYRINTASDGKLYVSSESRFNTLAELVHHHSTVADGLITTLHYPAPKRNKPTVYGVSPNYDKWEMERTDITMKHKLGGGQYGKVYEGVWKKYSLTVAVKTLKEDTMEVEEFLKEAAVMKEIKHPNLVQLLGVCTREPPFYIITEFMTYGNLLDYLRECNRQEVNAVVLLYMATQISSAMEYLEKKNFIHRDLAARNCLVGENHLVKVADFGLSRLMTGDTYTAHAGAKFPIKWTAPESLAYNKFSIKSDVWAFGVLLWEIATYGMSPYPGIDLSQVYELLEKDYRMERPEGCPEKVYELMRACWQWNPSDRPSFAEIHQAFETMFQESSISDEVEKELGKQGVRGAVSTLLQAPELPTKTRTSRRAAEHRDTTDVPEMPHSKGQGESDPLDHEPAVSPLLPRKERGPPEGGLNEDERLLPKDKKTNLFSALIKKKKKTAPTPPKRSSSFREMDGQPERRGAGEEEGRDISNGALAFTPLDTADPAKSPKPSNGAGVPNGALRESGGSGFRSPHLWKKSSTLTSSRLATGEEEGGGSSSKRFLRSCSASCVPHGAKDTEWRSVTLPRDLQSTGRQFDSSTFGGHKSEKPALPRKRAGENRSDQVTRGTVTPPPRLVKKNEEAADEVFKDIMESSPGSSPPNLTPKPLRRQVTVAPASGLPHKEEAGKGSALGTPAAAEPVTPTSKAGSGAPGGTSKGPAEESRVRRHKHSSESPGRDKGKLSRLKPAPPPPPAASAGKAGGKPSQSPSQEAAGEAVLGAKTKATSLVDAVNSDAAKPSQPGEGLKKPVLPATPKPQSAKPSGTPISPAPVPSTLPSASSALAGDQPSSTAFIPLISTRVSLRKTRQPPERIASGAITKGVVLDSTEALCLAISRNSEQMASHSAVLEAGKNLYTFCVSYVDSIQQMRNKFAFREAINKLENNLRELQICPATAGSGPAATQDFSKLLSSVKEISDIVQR
Test [6] deals with Ephrin type-A receptor 5 (Homo sapiens) (UniProt P54756). The experiment in a line: Inhibition of EPHA5 at 1 uM. The method, boiled down: (§1)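 Single-concentration screen using Ambit Bioscience KINOMEscan technology across a panel of 250–400 kinases. Per-kinase inhibition from this screen was summarized as S(90), the fraction of kinases inhibited by more than 90%.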
Sequence of Ephrin type-A receptor 5 (Homo sapiens) (P54756 whole entry): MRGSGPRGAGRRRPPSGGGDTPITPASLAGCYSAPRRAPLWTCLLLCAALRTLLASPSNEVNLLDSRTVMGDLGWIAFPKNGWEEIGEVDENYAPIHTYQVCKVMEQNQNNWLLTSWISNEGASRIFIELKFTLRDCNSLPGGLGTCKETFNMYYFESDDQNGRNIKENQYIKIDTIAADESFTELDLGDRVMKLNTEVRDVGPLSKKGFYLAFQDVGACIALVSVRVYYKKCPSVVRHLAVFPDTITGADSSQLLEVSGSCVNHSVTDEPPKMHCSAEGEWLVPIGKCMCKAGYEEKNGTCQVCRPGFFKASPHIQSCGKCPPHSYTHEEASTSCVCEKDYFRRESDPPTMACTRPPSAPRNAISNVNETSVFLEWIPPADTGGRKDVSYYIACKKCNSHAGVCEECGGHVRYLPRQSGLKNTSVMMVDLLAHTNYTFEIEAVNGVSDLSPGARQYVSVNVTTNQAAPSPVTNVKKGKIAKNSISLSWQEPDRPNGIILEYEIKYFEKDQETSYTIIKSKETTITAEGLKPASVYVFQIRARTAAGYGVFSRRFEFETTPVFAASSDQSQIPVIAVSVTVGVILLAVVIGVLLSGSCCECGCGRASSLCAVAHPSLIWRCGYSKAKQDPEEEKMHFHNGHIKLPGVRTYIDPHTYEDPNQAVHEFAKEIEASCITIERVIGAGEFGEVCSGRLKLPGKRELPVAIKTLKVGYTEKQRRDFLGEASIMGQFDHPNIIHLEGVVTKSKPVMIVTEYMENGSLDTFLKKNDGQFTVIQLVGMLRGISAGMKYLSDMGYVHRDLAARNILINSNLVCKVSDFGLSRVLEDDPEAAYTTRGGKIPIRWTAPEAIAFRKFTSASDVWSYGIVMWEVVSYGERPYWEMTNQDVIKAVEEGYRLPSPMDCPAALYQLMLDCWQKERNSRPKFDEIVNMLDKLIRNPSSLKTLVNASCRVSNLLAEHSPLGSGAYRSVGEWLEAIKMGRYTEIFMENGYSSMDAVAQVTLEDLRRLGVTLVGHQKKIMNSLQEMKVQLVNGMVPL
Test [7] has as its system Fibroblast growth factor receptor 3 (Homo sapiens), P22607 [G697C]. In words: Inhibition of FGFR3 G697C mutant at 1 uM. The method in brief: as §1
Test [8] concerns the target T1, Mitogen-activated protein kinase kinase kinase 2 (Homo sapiens) (UniProt Q9Y2U5).
T1 sequence (whole entry): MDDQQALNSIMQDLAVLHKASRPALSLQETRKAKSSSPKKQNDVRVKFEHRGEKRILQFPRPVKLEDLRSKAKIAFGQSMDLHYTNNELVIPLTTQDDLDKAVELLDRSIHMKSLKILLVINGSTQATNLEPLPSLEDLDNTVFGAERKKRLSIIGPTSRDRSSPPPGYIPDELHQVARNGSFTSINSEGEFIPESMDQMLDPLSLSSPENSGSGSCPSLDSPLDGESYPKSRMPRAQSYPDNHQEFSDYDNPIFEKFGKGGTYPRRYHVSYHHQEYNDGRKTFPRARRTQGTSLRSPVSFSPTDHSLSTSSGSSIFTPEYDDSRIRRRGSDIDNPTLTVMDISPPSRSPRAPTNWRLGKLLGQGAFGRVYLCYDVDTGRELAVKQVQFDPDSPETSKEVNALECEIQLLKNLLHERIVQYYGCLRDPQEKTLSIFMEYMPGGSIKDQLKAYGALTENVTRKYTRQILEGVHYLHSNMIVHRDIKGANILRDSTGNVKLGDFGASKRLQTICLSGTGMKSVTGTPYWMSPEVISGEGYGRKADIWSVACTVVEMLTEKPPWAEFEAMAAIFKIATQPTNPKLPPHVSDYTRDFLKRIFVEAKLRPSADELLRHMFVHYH
The experiment in a line: Inhibition of MAP3K2 at 1 uM.

Test [9] has as its system Phosphatidylinositol 4,5-bisphosphate 3-kinase catalytic subunit alpha isoform (Homo sapiens), P42336 [E542K]. The experiment in a line: Inhibition of PIK3CA E542K mutant at 1 uM.
Test [10] concerns the target Phosphatidylinositol 4,5-bisphosphate 3-kinase catalytic subunit gamma isoform (Homo sapiens) (UniProt P48736). In words: Inhibition of PIK3CG at 1 uM.
For test [11], the target named is Serine/threonine-protein kinase PRP4 homolog (Homo sapiens) (UniProt Q13523). The experiment in a line: Inhibition of PRP4 at 1 uM.
Test [12] concerns the target T2, Mitogen-activated protein kinase kinase kinase 6 (Homo sapiens) (UniProt O95382).
T2 sequence (whole entry): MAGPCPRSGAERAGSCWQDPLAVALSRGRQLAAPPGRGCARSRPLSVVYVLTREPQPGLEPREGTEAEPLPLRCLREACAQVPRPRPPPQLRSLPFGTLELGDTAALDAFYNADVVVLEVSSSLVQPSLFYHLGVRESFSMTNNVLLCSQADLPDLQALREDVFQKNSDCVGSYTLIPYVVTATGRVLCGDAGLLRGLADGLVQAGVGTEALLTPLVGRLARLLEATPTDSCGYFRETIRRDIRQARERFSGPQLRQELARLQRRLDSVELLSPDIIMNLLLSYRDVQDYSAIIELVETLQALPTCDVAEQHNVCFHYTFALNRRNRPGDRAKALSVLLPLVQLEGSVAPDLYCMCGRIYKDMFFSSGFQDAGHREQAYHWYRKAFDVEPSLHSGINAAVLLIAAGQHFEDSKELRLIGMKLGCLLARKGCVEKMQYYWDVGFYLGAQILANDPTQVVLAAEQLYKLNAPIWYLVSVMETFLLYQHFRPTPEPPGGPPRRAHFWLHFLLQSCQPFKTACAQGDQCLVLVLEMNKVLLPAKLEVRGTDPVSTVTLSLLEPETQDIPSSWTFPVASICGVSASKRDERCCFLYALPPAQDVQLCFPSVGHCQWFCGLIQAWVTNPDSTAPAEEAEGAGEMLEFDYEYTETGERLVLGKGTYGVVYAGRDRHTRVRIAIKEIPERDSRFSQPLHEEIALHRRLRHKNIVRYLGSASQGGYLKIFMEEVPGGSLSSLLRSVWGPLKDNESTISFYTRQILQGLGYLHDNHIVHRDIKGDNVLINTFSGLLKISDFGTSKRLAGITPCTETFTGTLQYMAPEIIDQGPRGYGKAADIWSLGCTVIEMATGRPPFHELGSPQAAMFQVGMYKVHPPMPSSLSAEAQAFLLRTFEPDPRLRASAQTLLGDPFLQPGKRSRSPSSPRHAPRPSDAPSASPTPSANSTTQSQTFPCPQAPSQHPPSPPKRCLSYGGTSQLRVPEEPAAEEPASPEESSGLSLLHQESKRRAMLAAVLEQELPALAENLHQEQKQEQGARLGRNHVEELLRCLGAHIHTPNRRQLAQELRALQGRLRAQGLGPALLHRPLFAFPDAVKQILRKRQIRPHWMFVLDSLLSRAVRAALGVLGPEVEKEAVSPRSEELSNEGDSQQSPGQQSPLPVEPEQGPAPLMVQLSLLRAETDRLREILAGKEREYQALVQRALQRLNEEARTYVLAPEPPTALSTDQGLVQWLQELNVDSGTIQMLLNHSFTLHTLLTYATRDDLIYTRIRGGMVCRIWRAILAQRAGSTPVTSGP
In words: Inhibition of ASK2 at 1 uM.

Test [13] deals with Mitogen-activated protein kinase 7 (Homo sapiens) (UniProt Q13164). The experiment in a line: Inhibition of ERK5 at 1 uM.
Sequence of Mitogen-activated protein kinase 7 (Homo sapiens) (Q13164 2-816 limits assumed): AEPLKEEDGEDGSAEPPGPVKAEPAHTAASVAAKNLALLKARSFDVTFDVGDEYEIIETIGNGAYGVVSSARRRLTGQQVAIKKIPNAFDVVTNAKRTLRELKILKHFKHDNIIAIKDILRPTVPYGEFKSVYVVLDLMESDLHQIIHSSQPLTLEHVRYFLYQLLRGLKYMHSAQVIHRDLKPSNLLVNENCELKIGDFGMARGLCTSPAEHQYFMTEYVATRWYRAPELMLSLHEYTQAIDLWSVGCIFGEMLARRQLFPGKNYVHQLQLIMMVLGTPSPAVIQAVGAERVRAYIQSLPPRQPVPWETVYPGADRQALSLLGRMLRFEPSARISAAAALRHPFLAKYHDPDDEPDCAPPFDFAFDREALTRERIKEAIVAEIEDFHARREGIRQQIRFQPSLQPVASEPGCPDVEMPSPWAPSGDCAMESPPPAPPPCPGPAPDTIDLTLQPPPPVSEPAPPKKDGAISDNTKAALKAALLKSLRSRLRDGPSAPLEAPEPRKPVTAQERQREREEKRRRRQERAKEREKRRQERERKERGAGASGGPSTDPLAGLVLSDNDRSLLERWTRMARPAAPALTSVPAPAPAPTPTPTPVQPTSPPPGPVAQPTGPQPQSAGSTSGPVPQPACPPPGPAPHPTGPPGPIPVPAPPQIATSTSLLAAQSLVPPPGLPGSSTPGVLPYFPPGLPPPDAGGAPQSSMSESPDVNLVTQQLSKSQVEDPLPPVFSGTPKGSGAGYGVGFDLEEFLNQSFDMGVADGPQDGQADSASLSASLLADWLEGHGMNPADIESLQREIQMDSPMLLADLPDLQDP

Some results are limits rather than exact numbers.

Regarding `O=C(c1ccc(-c2cnc3c(c2)N(Cc2cc(Cl)ccc2C(F)(F)F)CCN3)cc1)N1CCCCC1`, the inhibition in [1], in test [2], in test [3], in test [4], in [5] and in test [6] was below 50% in each case. Further, the inhibition in test [7] is below 50%.
For the molecule `CN1CCN(c2ccc(-c3cnc4c(c3)N(Cc3c(F)ccc(F)c3Cl)CCN4)cn2)CC1`, the inhibition in test [8], in test [9], in [10], in [11], in [1] and in test [2] was below 50% throughout. Besides, the inhibition in test [3] was below 50%; in test [4], below 50%; in [5], 70%; in [12], below 50%; in test [6] it was below 50%; in test [13], below 50%. In test [7], this molecule registered an inhibition below 50%.
`COC1CCN(C(=O)c2ccc(-c3cnc4c(c3)N(Cc3cc(Cl)ccc3C(F)(F)F)CCN4)cc2)CC1`: the inhibition in test [1], in test [2], in test [3], in test [4], in test [5] and in [12] was below 50% throughout. For the same molecule, the inhibition in test [6] and in test [7] was below 50% throughout.
With `O=C(O)c1ccc(-c2cnc3c(c2)N(Cc2cc(Cl)ccc2C(F)(F)F)CCN3)cc1`, the inhibition in test [1], in [2], in test [3], in [4], in [5] and in [6] was below 50% in each case. The molecule also yielded an inhibition in [7] below 50%.
For the molecule `FC(F)(F)c1ccc(Cl)cc1CN1CCNc2ncc(-c3ccnc(N4CCNCC4)c3)cc21`, the inhibition in [8] was 93%; in test [9], below 50%; in [10], below 50%; in test [11], below 50%; in [1] it was 77%; in [2], below 50%. Further, the inhibition in [3], in test [4], in test [5], in test [12], in test [6] and in test [13] was below 50% throughout. Moreover, in test [7], the inhibition was below 50%.
For the molecule `CN1CCN(c2ccc(-c3cnc4c(c3)N(Cc3cc(Cl)ccc3Cl)CCN4)cn2)CC1`, the inhibition in test [8], in test [9], in [10], in [11], in [1] and in [2] was below 50% each time. The inhibition in [3], in test [4], in test [5], in [12], in test [6] and in [13] was below 50% throughout. In test [7], the inhibition was below 50%.
For `O=C(c1ccc(-c2cnc3c(c2)N(Cc2cc(Cl)ccc2C(F)(F)F)CCN3)cc1)N1CCC(N2CCCC2)CC1`, the inhibition in [1], in test [2], in test [3], in test [4], in test [5] and in test [12] was below 50% in each case. The inhibition in [6] and in test [7] was below 50% each time.
Consider `CN1CCN(c2ccc(-c3cnc4c(c3)N(Cc3cc(Cl)ccc3C(F)(F)F)CCN4)cn2)CC1`, for which the inhibition in [8] is 74%; in test [9], below 50%; in [10], below 50%; in test [11], below 50%; in test [1], below 50%; in [2], below 50%. The inhibition in [3], in test [4], in test [5], in test [12], in test [6] and in test [13] was below 50% each time. Moreover, the inhibition in [7] is below 50%.
For the molecule `CC(=O)N1CCN(c2cc(-c3cnc4c(c3)N(Cc3cc(Cl)ccc3C(F)(F)F)CCN4)ccn2)CC1`, the inhibition is 81% in [8]; below 50% in [9]; below 50% in [10]; below 50% in test [11]; below 50% in [1]; below 50% in test [2]. The inhibition in test [3], in test [4], in test [5], in [12], in test [6] and in [13] was below 50% throughout. In test [7], this molecule registered an inhibition below 50%.
On to `CN1CCN(c2ccc(-c3cnc4c(c3)N(Cc3cc(F)ccc3F)CCN4)cn2)CC1`, for which the inhibition in test [8], in test [9], in [10], in [11], in test [1] and in test [2] was below 50% throughout. The inhibition in [3], in test [4], in test [5], in test [12], in [6] and in test [13] was below 50% each time. Besides, the inhibition in test [7] was below 50%.
